We go through 2 molecules from PubChem BioAssay AID504676 (Southern Research Specialized Biocontainment Screening …, 2011).

The experiment concerns E. coli EV36 K1 capsule, T7 phage lysis, OD600. In words: capsule removal specificity in E. coli EV36 – T7 phage, EV36 K1:K-12 hybrid, OD600, set 3, selectivity assay for bacterial capsule biogenesis inhibitor project, dose response (AID 504676). Summed up:
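System: E. coli EV36 K1/K-12 hybrid bacteria / Repeats: four replicate wells / Schedule: 1.5 h pre-phage compound exposure, 3 h post-infection, 37 °C shaking / Evaluation: lysis by OD600 decrease after T7 infection / Technique: OD600 absorbance / Medium: LB growth medium / Doses: dose series from 0.39 to 100 µM final, 1% DMSO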

In general, IC50 refers to the concentration that inhibits the measured activity by half. For the molecule `COc1ccc2nc(NC(=O)c3cccs3)sc2c1`, the IC50 was 5.9 µM.

Regarding `COc1ccc2nc(NC(=O)c3ccco3)sc2c1`, the IC50 is 22.9 µM.
